SENP6 inh: SENP6 protease inhibition. Q9GZR1. 330,000 tested, 1.8% active. inhibition, % at 10 µM. Recombinant SENP6 catalytic domain, aminoluciferin luminescence;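 active = inhibition above about 50% at the single tested dose, limit read from the data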;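 also: plate controls were DMSO wells with enzyme for no effect and DMSO wells lacking enzyme for full effect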
SENP8 block-1: blocks human SENP8 cleavage of Nedd8 substrate. Q96LD8. recombinant SENP8, Nedd8 substrate fluorescence. inhibition, % at 20 µM. 360,000 tested, 0.64% active; in the data active = inhibition mostly above about 40%, no sharp cut-off; inactive = mostly below about 27%
Target sequence (Q96LD8 whole entry, looked up): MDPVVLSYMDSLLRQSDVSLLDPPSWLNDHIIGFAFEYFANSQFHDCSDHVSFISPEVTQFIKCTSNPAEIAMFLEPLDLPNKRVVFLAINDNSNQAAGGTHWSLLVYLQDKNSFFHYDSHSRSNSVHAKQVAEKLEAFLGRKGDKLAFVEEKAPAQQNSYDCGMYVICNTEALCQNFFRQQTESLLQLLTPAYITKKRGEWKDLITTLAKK
SENP8 block-2: SENP8 protease inhibition; Q96LD8; purified SENP8, Z-RLRGG-aminoluciferin cleavage, luminescence; inhibition, % at 10 µM; 330,000 tested, 1.2% active; in the data active = inhibition above about 50%
UCH37 DUB inh: blocks the human deubiquitinase UCH37 | 330,000 tested, 0.33% active | inhibition, % (no concentration beside the values) | Q9Y5K5 | purified proteasome/UCH37, Ub-AMC cleavage fluorescence;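 active = mean inhibition over replicate wells above about 20%, limit read from the data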;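 also: 0% = compound-free wells with enzyme and 100% = wells lacking proteasome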
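System: Proteasome-associated human UCH37 deubiquitinase; Input: 0.15 nM proteasome in added enzyme buffer; Also added: Ub-AMC substrate from 1 µM stock; Incubation: 30 min compound-proteasome preincubation then 25 min substrate reaction, room temperature; Detection: fluorescence, ex 355 nm, em 460 nm; Read-out: % inhibition of Ub-AMC cleavage fluorescence; Benchmarks: no-proteasome and no-compound wells.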
SENP1 inh: blocks the human SENP1 SUMO protease catalytic domain; 360,000 tested, 0.21% active; inhibition, % at 10 µM; recombinant SENP1 catalytic domain, CyPet-SUMO1-YPet FRET cleavage; AID 624204;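 active = inhibition at least 30% at 10 µM, raw YFP signal under a set limit, fluorescence ratio 0.5 to 1.5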;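 also: 0% = enzyme with DMSO and 100% = no enzyme wells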
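Assay system: hSENP1 catalytic domain, recombinant. Amount: SENP1 enzyme, 20 pM final. Schedule: 50 min reaction, RT, dark. Technique: FRET, CFP and YFP emission. Control set: no-enzyme wells low, DMSO-plus-enzyme wells high control.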
SENP7 block: inhibitors of human SENP7 protease | Q9BQF6 | recombinant SENP7, Z-RLRGG-aminoluciferin luminescence, 40 min | inhibition, % at 5 µM | 330,000 tested, 1.5% active;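 active = inhibition above about 50% at the single test dose, limit read from the data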;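 also: plate controls were DMSO with enzyme for no effect and no enzyme buffer wells for full effect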
Target sequence (Q9BQF6 706-1050 limits assumed): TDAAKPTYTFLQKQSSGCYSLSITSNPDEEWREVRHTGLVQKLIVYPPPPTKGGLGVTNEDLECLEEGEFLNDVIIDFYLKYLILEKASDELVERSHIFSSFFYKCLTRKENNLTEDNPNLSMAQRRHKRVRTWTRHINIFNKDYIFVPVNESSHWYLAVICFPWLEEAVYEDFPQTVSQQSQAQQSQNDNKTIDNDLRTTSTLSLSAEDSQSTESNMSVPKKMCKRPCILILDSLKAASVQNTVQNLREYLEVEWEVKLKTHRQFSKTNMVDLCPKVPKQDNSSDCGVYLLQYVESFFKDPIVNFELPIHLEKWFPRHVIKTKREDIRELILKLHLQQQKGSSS
* marks the source's active call; other numbers are inactive results; nt = no result given. A selection: hits, their analogues and other compounds. The true share with any hit is near 2.6%.

SMILES	SENP6 inh	SENP8 block-1	SENP8 block-2	UCH37 DUB inh	SENP1 inh	SENP7 block
O=C(NNC(=O)c1cccs1)c1ccc(Cl)c([N+](=O)[O-])c1	20	2	3	21*	1	1
Nc1cc2nn(-c3ccccc3)nc2cc1Cl	nt	-420	nt	-105	-129	nt
COc1ccccc1C=Nn1nnnc1N	nt	nt	nt	-4	nt	nt
O=C(Nc1nc2cc3c(cc2s1)OCCO3)c1ccc([N+](=O)[O-])o1	87*	-22	74*	7	1	88*
CC(=O)[C@@H]1[C@@H]2C(=O)N(Cc3ccccc3)C(=O)[C@@H]2C2c3ccccc3C=CN21 (some centres undefined)	23	-189	14	58*	-22	-1
CCOc1ccc(N/C=C/C(=O)c2ccc(OC)cc2)c([N+](=O)[O-])c1	-13	26	-9	4	37*	-5
Cc1ccsc1C(=O)Nc1ccc(F)c([N+](=O)[O-])c1	77*	9	53*	2	3	71*
CCCCCCn1c(O)c(/C=C2\C=NN=C2c2ccccc2)sc1=S	-5	42*	-5	4	-7	-2
CCN(CC)c1ccc(NC2=C(Cl)C(=O)c3ccccc3C2=O)cc1	nt	50*	nt	5	0	nt
O=S(=O)(Nc1ccc(-c2nc3cccnc3s2)cc1)c1cc(F)ccc1F	59*	-443	24	nt	-122	-3
COc1ccc(C)cc1Nc1n[n+](-c2ccccc2)c(-c2cc([N+](=O)[O-])cc(OC)c2O)s1	0	12	-11	2	43*	-4
Cn1c(/C(C#N)=C/c2ccncc2)nc2ccccc21	-11	-29	2	0	-22	4
O=C1C(Cl)=C(N2CCCCCC2)C(=O)N1c1ccc(Cl)cc1	10	23	-12	2	25	-2
CCOc1ccc(CNC(=S)NN=Cc2cccnc2)cc1	nt	nt	nt	3	nt	nt
CN(C)c1ccc2nc3c(=O)[nH]c(=O)nc-3n(CC(O)C(O)C(O)CO)c2c1 (centres undefined)	19	21	15	11	60*	11
COc1ccc(-c2cc(-c3cc(OC)ccc3O)[nH]n2)cc1	-2	-14	26	-2	-5	45
CCOC(=O)C1=C(COC(=O)c2ccccc2OC(F)F)NC(=O)NC1C (centres undefined)	-12	-8	-9	5	3	-7
O=[N+]([O-])c1ccccc1NN=Cc1ccccc1Cl	nt	nt	nt	5	nt	nt
Cn1c(COc2ccc(C(=O)O)cc2)nc2ccccc21	-31	18	-9	-1	-1	0
Cc1ccccc1-c1n[nH]c(=S)n1N=Cc1ccc(-c2ccccc2Br)o1	nt	nt	nt	3	nt	nt
CCc1ccc(/C=C2\SC(=S)N(CCCC(=O)N3CCN(C)CC3)C2=O)cc1	nt	41*	nt	nt	0	nt
COc1ccc(Cc2nnc(NN=Cc3ccccc3O)[nH]c2=O)cc1OC	nt	nt	nt	5	nt	nt
CCOC(=O)c1c(C)n(C)c2ccc(OC(=O)c3ccco3)cc12	-5	22	3	-3	1	6
O=C(/C=C/c1ccc2c(c1)OCO2)Nc1nncs1	60*	-427	41	-57	-2	84*
CCOC(=O)c1ccc(-n2c(CN3CCOCC3)nc3ccc([N+](=O)[O-])cc3c2=O)cc1	-8	35	10	1	0	5
SMILES	SENP6 inh	SENP8 block-1	SENP8 block-2	UCH37 DUB inh	SENP1 inh	SENP7 block
CCN(c1ccc(NC(=O)COC(=O)c2ccc([N+](=O)[O-])o2)cc1)C(C)C	-10	33	-6	-1	1	10
COc1cccc(-c2nnc(SC(C(=O)c3c[nH]c4ccccc34)c3ccccc3)n2C)c1 (centres undefined)	2	11	-11	29*	-1	-14
CC(OC(=O)CCN=C1NS(=O)(=O)c2ccccc21)C(=O)c1ccccc1 (centres undefined)	2	8	-7	nt	2	1
COc1cc(N=Nc2cccc(S(N)(=O)=O)c2)c2ccccc2c1N	nt	18	nt	10	48*	nt
COc1cccc(N=Nc2ccc3cccnc3c2O)c1	90*	24	84*	3	5	79*
Cc1ccccc1C=NNC(=O)c1sccc1C	nt	nt	nt	0	nt	nt
O=C1C=C(NCCc2cc(Br)c(O)c(Br)c2)C(=O)c2ncccc21	nt	116*	nt	nt	4	nt
Cn1cccc1/C=C1\SC(=S)N(Nc2ccccc2)C1=O	18	43*	5	4	-96	15
Cc1ccc(Nc2nc(N=CNO)n[nH]2)cc1C	nt	nt	nt	1	nt	nt
COc1ccc(NC(=O)CC2SC(=Nc3nccs3)N(C)C2=O)cc1 (centres undefined)	nt	nt	nt	4	nt	nt
COc1ccc(C(=O)/C(C#N)=N/Nc2ccc([N+](=O)[O-])cc2)cc1	10	40*	4	nt	17	9
NS(=O)(=O)c1ccc(NN=Cc2ccccc2Br)cc1	nt	nt	nt	-4	nt	nt
CCOC(=O)c1cnc2c(-c3cccc(Br)c3)cnn2c1C	15	14	1	-2	2	55*
CC(=O)Nc1ccc2c(c1)OCO2	-6	0	-1	3	0	-4
CCN(CC)c1ccc(C(=O)c2ccccc2C(=O)O)c(O)c1	-11	8	-10	20*	-3	-10
CCC(=O)Nc1cccc(NC(=S)NC(=O)c2cc3ccccc3o2)c1	10	15	-1	nt	2	76*
CCOC(=O)Nc1nnc(-c2ccccc2OC)s1	-22	-173	-9	-11	-1	5
CCOC(=O)c1[nH]cnc1N=Nc1c(O)ccc2ccccc12	nt	10	nt	7	62*	nt
COc1ccc(C(C)=NNC(=O)CNC(=O)C2COc3ccccc3O2)c(OC)c1 (centres undefined)	nt	nt	nt	3	nt	nt
O=C(Nc1ccc(NC(=O)c2cccs2)cn1)c1ccccc1	64*	5	38	-5	1	67*
N=C1/C(=C/c2ccco2)C(=O)N=C2SC(CC(=O)N3CCCC3)=NN12	-22	6	-1	19	-6	17
O=C(O)c1ccc(N/N=C/c2cccc3cccnc23)cc1	54*	-86	30	nt	-38	31
O=C(NN=Cc1c[nH]c2ccccc12)c1cccc(Cl)c1	nt	nt	nt	-1	nt	nt
CS(=O)(=O)N1N=C(c2ccc(Cl)cc2)CC1c1cccs1 (centres undefined)	51*	8	21	0	1	40
CCOc1ccccc1C=C1SC(=S)N(CC)C1=O	nt	36*	nt	6	-7	nt
SMILES	SENP6 inh	SENP8 block-1	SENP8 block-2	UCH37 DUB inh	SENP1 inh	SENP7 block
Fc1ccc(C2=NOC(c3nnc(-c4ccccc4)o3)C2)cc1 (centres undefined)	-5	19	-3	2	1	0
Cc1ccc2occ(C=NO)c(=O)c2c1	nt	nt	nt	1	nt	nt
CC(=O)N(c1ccccc1C)c1ccccc1C	nt	8	nt	0	2	nt
O=C(O)c1ccccc1-c1ccc(C=c2sc3nc4cc(Br)cnc4n3c2=O)o1	nt	-64	nt	43*	-28	nt
O=S(=O)(Nc1nc2ccccc2nc1N1CCc2ccccc2C1)c1ccc(Cl)cc1	37	-235	0	nt	-11	58*
CN(C)c1ccc(N=Nc2ccccc2C(=O)OCC(=O)N2CCCCCC2)cc1	7	57*	-6	6	4	-2

Source: PubChem
